# Screens from PubChem BioAssay.
# LANA-H2A inh = blocks KSHV LANA binding to histone H2A/H2B | cell-free LANA-H2A/H2B peptide, fluorescence polarization | 0.6% of 320,000 active | Q9QR71 | AID 2629 | inhibition, % (concentration not given with the values); in the data active = inhibition mostly above about 10%, no sharp cut-off; inactive = mostly below about 6.7%
# ASAP1 inh = ASAP1 ArfGAP inhibition; 0.19% of 360,000 active; inhibition, % at 16.5 µM; ASAP1-stimulated ARF1 GTP hydrolysis, GDP FP detection; AID 624377; in the data active = inhibition above about 25%;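 also: 0% = vehicle with enzyme and substrate and 100% = no enzyme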
# Target sequence (Q9ULH1 325-724 limits assumed): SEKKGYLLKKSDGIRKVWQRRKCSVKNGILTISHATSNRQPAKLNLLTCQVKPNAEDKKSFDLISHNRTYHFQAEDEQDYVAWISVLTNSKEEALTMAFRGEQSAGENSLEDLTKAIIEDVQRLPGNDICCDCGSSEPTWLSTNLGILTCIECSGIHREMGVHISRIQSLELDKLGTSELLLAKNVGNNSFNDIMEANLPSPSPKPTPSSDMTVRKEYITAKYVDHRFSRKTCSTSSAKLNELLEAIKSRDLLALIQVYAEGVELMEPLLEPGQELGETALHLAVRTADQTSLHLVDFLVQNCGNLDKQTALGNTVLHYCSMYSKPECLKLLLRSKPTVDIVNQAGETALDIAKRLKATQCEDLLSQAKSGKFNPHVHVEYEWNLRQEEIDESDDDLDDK
# procasp3 activ = activators of human procaspase-3 | P42574 | recombinant procaspase-3 D3A, Ac-DEVD-pNA absorbance 405 nm | activation, % at 8.5 µM | 0.11% of 330,000 active | AID 463141;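 active = activation above the mean of all tested compounds plus 3 SD, cut at about 21% in these data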;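 also: 0% = DMSO alone and 100% = DMSO wells spiked with extra 5 µM PC-3 D3A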
# Target sequence (P42574 whole entry D9A/D28A/D175A): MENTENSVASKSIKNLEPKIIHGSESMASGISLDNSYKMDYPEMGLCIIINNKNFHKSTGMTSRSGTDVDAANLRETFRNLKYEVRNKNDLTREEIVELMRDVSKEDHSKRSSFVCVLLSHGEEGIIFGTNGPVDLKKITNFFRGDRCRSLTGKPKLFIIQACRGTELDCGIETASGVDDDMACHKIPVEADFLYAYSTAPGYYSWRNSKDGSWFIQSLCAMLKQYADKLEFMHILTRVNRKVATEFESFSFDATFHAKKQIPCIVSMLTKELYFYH
#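 Technique: 405 nm absorbance of p-nitroaniline, reads at 0 and 120 min; Test system: Procaspase-3 D3A mutant; Incubation: 1 h enzyme-compound preincubation, then 2 h substrate reaction, 25 °C; Repeats: singlicate, each compound tested once; Benchmarks: low control DMSO wells, high control DMSO plus 5 µM PC-3 D3A.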
# CR mimetic SO = lowers age-related superoxide in aged yeast cells; superoxide response (% of plate mean), % at 10 µM; S. cerevisiae aged cells, superoxide DHE fluorescence; stronger effect = lower value; 0.18% of 330,000 active;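 active = superoxide response under a set limit, about three screen SD below normal, cut at about 65% in these data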;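 also: yeast aged for seven days with compound at 30 °C before DHE staining; 100% = average MFI of all compound-treated wells on the plate with controls excluded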
# proCasp7 act = counter-screen: procaspase-7 (human) activation; P55210; 0.093% of 330,000 active; activation, % at 8.5 µM; recombinant procaspase-7, Ac-DEVD-pNA absorbance 405 nm; D23A/D198A/D206A triple mutant, cannot self-cleave; scale: DMSO 0, 5 µM enzyme 100; AID 463210;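 active = percent activation above the screen-wide mean plus 3 SD, cut at about 25% in these data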
#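 Assay system – Uncleavable procaspase-7 mutant enzyme · Quantity – 2 µM procaspase-7 mutant as dispensed · Times – 1 h preincubation, 2 h reaction · Dosing – single nominal 8.5 µM compound dose, 0.8% DMSO final · Buffer or medium – Zinc-free 50 mM HEPES buffer, pH 7.4, with NaCl and Triton X-100 · Detection – Epi-absorbance of released pNA at 405 nm, two timepoints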
# ARFGAP1 inh = inhibitors of rat ARFGAP1 | Q62848 | 0.26% of 360,000 active | inhibition, % at 16.5 µM | Arfgap1-stimulated ARF1 GTP hydrolysis, GDP FP detection;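 active = inhibition above a per-plate limit, mean inhibition of low control wells plus 3 SD, cut at about 25% in these data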;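 also: 0% = DMSO wells with enzyme and 100% = wells lacking Arfgap1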
#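 System: truncated rat Arfgap1 GAP domain / Benchmarks: high control wells lacking Arfgap1, low control full reaction with DMSO / Times: compound-enzyme preincubation 20 min, reaction 120 min, detection 60 min, 25 °C / Repeats: one replicate per compound / Also added: human ARF1(Δ1-17)-GTP substrate / Measured by: Tracer-displacement fluorescence polarization with EDTA stop, 620/688 nm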
# procasp7 triplic = activates human procaspase-7, counter-screen for procaspase-3 activators; shares compounds with procasp3 activ; recombinant procaspase-7, Ac-DEVD-pNA absorbance; asp23/198/206-to-Ala mutant, cannot self-cleave; activation, % at 8.5 µM; 210 tested, under 10 active;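 active = mean activation above a set limit taken from an earlier procaspase-7 screen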;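 also: 0% = DMSO wells and 100% = DMSO plus 5 µM procaspase-7 enzyme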
# proCasp3 confirm = confirmation of human procaspase-3 activators; shares compounds with procasp3 activ; recombinant PC-3 D3A, Ac-DEVD-pNA absorbance 405 nm; 100% is higher-enzyme control; activation, % at 8.5 µM; 10% of 210 active;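 active = mean activation above a set limit carried over from the earlier primary screen, cut at about 22% in these data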
# ARFGAP1 inh conf = rat ARFGAP1 inhibition, confirmed; 30% of 890 active; inhibition, % at 16.5 µM; shares compounds with ARFGAP1 inh; ARFGAP1-stimulated ARF1 GTP hydrolysis, GDP tracer FP;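 active = average inhibition over triplicates above the hit cutoff set in the earlier primary screen, cut at about 25% in these data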;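 also: 0% = Arfgap1 plus ARF1-GTP with DMSO and 100% = wells lacking Arfgap1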
# An asterisk follows results filed as active; x = no result given. In the library only some 1.2% were active in any assay of this set; here they are far more common.
SMILES,LANA-H2A inh,ASAP1 inh,procasp3 activ,CR mimetic SO,proCasp7 act,ARFGAP1 inh,procasp7 triplic,proCasp3 confirm,others
CC(=O)c1sc(Nc2cccc3ccccc23)nc1C,-4,4,5,92,2,14,x,x,
CCCNC(=O)C1(C)CCCN(Cc2ccc(-n3ccnc3)cc2)C1 (stereo not drawn),x,3,x,x,x,2,x,x,
Cc1ccc2nc(CSc3nc(C)cc(C)c3C#N)[nH]c2c1,-2,0,69*,107,7,8,-20,-11,
Cc1c(CCC(=O)NC2CC2)c(=O)oc2cc(O)ccc12,-1,7,23*,91,17,12,-21,-13,
Cc1ccc(S(=O)(=O)c2cc3ccccc3nc2N)cc1,1,7,24*,87,2,8,7,-1,
CCOc1ccc(-n2c(C)c3c(C)nnc(C)c3c2C)cc1,x,-7,x,x,x,13,x,x,
O=C(Nc1ccccc1-c1nnn(CC(=O)N2CCOCC2)n1)c1ccccc1F,-5,1,-5,104,3,5,x,x,
O=c1cc(-c2ccccc2Cl)oc2cc(O)cc(O)c12,12,8,8,100,4,-2,x,x,
CC(C)OC(=O)CSc1ncnc2c1cnn2Cc1ccccc1,-2,-1,129*,111,1,-2,2,1,
O=C(COc1cccc(C(F)(F)F)c1)NNC(=O)c1ccc(=O)[nH]c1,-1,-13,5,105,10,-15,x,x,
O=C(CSc1nc(=O)n2ccccc2n1)NCc1ccccc1,-3,0,-6,112,3,9,x,x,
COC(=O)[C@]12C[C@H](CC(=O)N3CCSCC3)C(=O)N(Cc3ccc4c(c3)OCO4)C1=C[C@H](COCc1ccccc1)O[C@@H]2C,x,-6,x,x,x,11,x,x,
CNc1ccccc1C(=O)OCC(C)=O,-1,x,22*,x,22,x,17,24*,
COC(=O)[C@]1(C)N[C@H](CN(C)C(C)=O)[C@@H]2C(=O)N(C)C(=O)[C@@H]21,x,-14,-7,104,6,8,x,x,
O=C1c2[nH]nc(-c3ccccc3)c2C(c2cccc(C(F)(F)F)c2)N1c1ccccc1 (stereo not drawn),x,-3,x,x,x,-5,x,x,
Cn1c(SCC(=O)c2ccc3c(c2)OCCO3)nnc1C1CC1,-1,11,0,102,-3,-2,x,x,
CC(C)=CCc1cc(-c2oc3cc(O)cc(O)c3c(=O)c2O)ccc1O,-1,8,22*,83,12,8,3,1,
CC(C)[C@H](NC(=O)[C@H](CCCN=C(N)N)NC(=O)NC(Cc1ccccc1)C(=O)O)C(=O)NC(C=O)CCCN=C(N)N (stereo partly drawn),1,-12,4,101,1,13,x,x,
CC1=C/C(=C(/c2ccc(O)c(C)c2)c2ccccc2S(=O)(=O)O)C=CC1=O,3,15,3,249,-25,3,x,x,
Cc1c(CC(=O)NCC(=O)N[C@H](Cc2ccccc2)C(=O)O)c(=O)oc2cc(O)ccc12,-2,-11,25*,106,19,-6,-21,-13,
CCc1cc2c(CN(C)Cc3ccccc3F)cc(=O)oc2cc1O,8,-2,46*,96,21,10,-22,-16,
COc1cccc(OCCN2CCN(c3ncnc4c3cnn4-c3ccccc3)CC2)c1,-2,-3,27*,91,3,-6,3,2,
Nc1[nH]c(C(=O)c2ccccc2)c(-c2ccccc2Br)c1C(=O)c1cccs1,x,-3,x,x,x,-17,x,x,
Cc1sc2ncnc(SCC(=O)Nc3ccc(S(=O)(=O)N4CCOCC4)cc3)c2c1C,-6,16,23*,92,4,12,0,2,
Cc1ccc(C)c(CSC2=NCCN2S(=O)(=O)c2ccccc2)c1,-4,1,7,103,2,-5,x,x,
SMILES,LANA-H2A inh,ASAP1 inh,procasp3 activ,CR mimetic SO,proCasp7 act,ARFGAP1 inh,procasp7 triplic,proCasp3 confirm,others
N=c1oc2ccccc2cc1-c1nc(-c2ccccc2)cs1,3,19,43*,86,21,-1,-21,-15,
COC(=O)c1ccccc1NCc1cc(=O)oc2cc(O)c(O)cc12,-6,-10,53*,85,18,10,10,53*,
OC[C@@H]1[C@@H](c2ccc(Cl)cc2)C(c2ccccc2)=NN1c1ccccc1,x,-2,22*,92,20,7,-21,-12,
Cc1c(C)c2ccc(OC(C)C(=O)NCc3ccccn3)cc2oc1=O (stereo not drawn),6,8,23*,82,-7,-9,2,6,
COC(=O)C1=CN(CC2CCCO2)C=C(C(=O)OC)C1c1ccccc1C(F)(F)F (stereo not drawn),11,-20,23*,102,15,-2,-20,-11,
O=C(CCNC(=O)c1ccccc1Cl)Nc1cc(C(F)(F)F)ccc1Cl,5,-4,4,117,3,-6,x,x,
O=C(NCCc1ccccc1)C(=O)NCC1OCCCN1S(=O)(=O)c1cc(F)ccc1F (stereo not drawn),-3,5,-5,97,6,5,x,x,
O=C(N/N=C/c1ccc(O)cc1O)c1ccc(CN2C(=O)c3cccc4cccc2c34)cc1,-4,7,23*,92,24,27*,12,21,ARFGAP1 inh conf=80*
COc1ccc(CNc2ccc(C)c(C)c2)cc1,-1,4,6,90,3,-8,x,x,
Cc1cccc(N2CCN(C(=O)c3c(C)nn(Cc4ccccc4Cl)c3C)CC2)c1C,-6,5,55*,98,7,1,0,3,
COc1ccc(-c2nc3c(s2)CN(S(C)(=O)=O)CC3)cc1OC,-2,3,x,97,x,10,x,x,
Cc1cc(C)c(C#N)c(SCC(=O)Nc2nnc(-c3ccccc3)s2)n1,1,8,27*,95,22,-6,2,1,
CCCCN(C(=O)CSCC(=O)Nc1cccc(C)c1)c1c(N)n(Cc2ccccc2)c(=O)[nH]c1=O,-3,3,24*,81,2,2,1,3,
CCOC(=O)C1(CCCc2ccccc2)CCN(C(=O)c2cc(C)nn2CC)CC1,1,3,23*,104,-11,0,3,5,
CC(OC(=O)c1cc(=O)[nH]c2ccccc12)C(=O)c1ccccc1 (stereo not drawn),-10,5,22*,102,13,8,2,7,
